Usually LD50 stands for the dose expected to kill half of the subjects tested. Low readings indicate a more toxic substance, high ones a less toxic substance. One may read the inhibition as the drop in the measured response relative to a control, in per cent.

This note sets out measurements from ChEMBL document CHEMBL3244334, “Synthesis of pyridinium analogues of acetylcholine and their interactions with intestinal muscarinic receptors” (J Med Chem, 1979).

Activity calls are given as the source filed them. No cut-off for these calls is given here.

The species named for data set [1] is Cavia porcellus. Description: Agonist activity at muscarinic acetylcholine receptor in guinea pig ileum assessed as longitudinal muscle contraction measured every 20 mins in presence of 100 uM competitive nicotinic antagonist hexamethonium chloride. It counts as tissue-based. Put shortly: (§1)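 Isolated ileal muscle, cumulative agonist dose-response curves built every 20 min, read as contraction. pD2 derived; n = 15. Hexamethonium either left out of the bath or raised from 10 to 100 μM.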

Data set [2] is filed under the species Cavia porcellus. Description: Agonist activity at muscarinic acetylcholine receptor in guinea pig ileum assessed as longitudinal muscle contraction measured every 20 mins in absence of 10 uM competitive nicotinic antagonist hexamethonium chloride. Type of data set: tissue-based. Put shortly:
as §1

Data set [3] is filed under the species Cavia porcellus. Description: Agonist activity at muscarinic acetylcholine receptor in guinea pig ileum assessed as longitudinal muscle contraction measured every 20 mins in presence of 10 uM competitive nicotinic antagonist hexamethonium chloride. Type of data set: tissue-based. Put shortly:
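Isolated ileal muscle in a bath with 10 μM hexamethonium chloride to block ganglionic stimulation. Cumulative concentration-response curves to the test agonist and to acetyl-β-methylcholine (reference agonist) were built alternately on one preparation every 20 min. pD₂ was derived from the curves, n = 15 per drug, means ± SD.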

The species named for data set [4] is Cavia porcellus. Description: Agonist activity at muscarinic acetylcholine receptor in guinea pig ileum assessed as longitudinal muscle contraction measured every 20 mins in presence of 0.05 uM physostigmine. It counts as tissue-based.
The species named for data set [5] is Cavia porcellus. Description: Agonist activity at muscarinic acetylcholine receptor in guinea pig ileum assessed as longitudinal muscle contraction at 10^-3 M in presence of 10 uM competitive nicotinic antagonist hexamethonium chloride relative to control. It counts as tissue-based.
Data set [6] in a line: Toxicity in NMRI mouse. The conditions noted are these: in vivo. Type of data set: organism-based.
The target in data set [7] is Acetylcholinesterase (Electrophorus electricus) (UniProt O42275). Description: Inhibition of electric eel acetylcholinesterase using acetylcholine as substrate at 10^-3 M relative to control. Put shortly: (§2)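 Electric eel AChE; substrate 1 mM ACh. Inhibition taken as the lowered rate of ACh decomposition, measured by pH-stat titration. Six experiments per value, reported as means ± SD.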

Data set [8] shares this target. Description: Inhibition of electric eel acetylcholinesterase using acetylcholine as substrate at 3 x 10^-5 M relative to control. The gist of the method:
as §2

Data set [9] is described as follows: Competitive antagonist activity at muscarinic acetylcholine receptor in guinea pig ileum assessed as inhibition of acetyl-beta-methylcholine-induced longitudinal muscle contraction administered 10 mins prior to acetyl-beta-methylcholine induction measured every 20 mins in presence of 10 uM competitive nicotinic antagonist hexamethonium chloride. Type of data set: tissue-based. Particulars: Cavia porcellus, read-out: pA2 (converted). Put shortly: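 Ileal muscle was pretreated for 10 min with a single antagonist dose, then a cumulative acetyl-β-methylcholine concentration-response curve was run, with 10 μM hexamethonium chloride in the bath. Lachesine was the reference antagonist, run the same way. Rightward shift of the log concentration-response curves and any change in shape or maximum were assessed. Values are means ± SD.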

For data set [10], the species on record is Cavia porcellus. Description: Agonist activity at muscarinic acetylcholine receptor in guinea pig ileum assessed as longitudinal muscle contraction at 3 x 10^-5 M in presence of 10 uM competitive nicotinic antagonist hexamethonium chloride relative to control. It counts as tissue-based.
The species named for data set [11] is Cavia porcellus. Description: Agonist activity at muscarinic acetylcholine receptor in guinea pig ileum assessed as longitudinal muscle contraction at 10^-4 in presence of 10 uM competitive nicotinic antagonist hexamethonium chloride relative to control. Type of data set: tissue-based.
The species named for data set [12] is Cavia porcellus. Briefly: Agonist activity at muscarinic acetylcholine receptor in guinea pig ileum assessed as longitudinal muscle contraction at 10^-6 M in presence of 10 uM competitive nicotinic antagonist hexamethonium chloride relative to control. Type of data set: tissue-based.
Data set [13] concerns the target Acetylcholinesterase (Electrophorus electricus) (UniProt O42275). The conditions noted are these: 10^-6 M.
The nature of data set [14]: Competitive antagonist activity at muscarinic acetylcholine receptor in guinea pig ileum assessed as inhibition of 1-(2-acetoxyethyl)pyridinium iodide-induced longitudinal muscle contraction administered 10 mins prior to 1-(2-acetoxyethyl)pyridinium iodide induction measured every 20 mins in presence of 10 uM competitive nicotinic antagonist hexamethonium chloride. Type of data set: tissue-based. Particulars: Cavia porcellus, read-out: pA2 (converted). The gist of the method:
(§3)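 Ileal muscle in 10 μM hexamethonium chloride. Tissue conditioned with a single antagonist dose for 10 min before cumulative dose-response curves to the pyridinium agonist. Points are means of equipotent agonist concentrations giving standard responses, from 6–8 experiments.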

Data set [15] relates to Cavia porcellus. Description: Non-competitive antagonist activity at muscarinic acetylcholine receptor in guinea pig ileum assessed as inhibition of 1-(2-acetoxyethyl)pyridinium iodide-induced longitudinal muscle contraction at 0.1 uM administered 10 mins prior to 1-(2-acetoxyethyl)pyridinium iodide induction measured every 20 mins in presence of 10 uM competitive nicotinic antagonist hexamethonium chloride. Type of data set: tissue-based. The gist of the method:
as §3

Data set [16] addresses Acetylcholinesterase (Electrophorus electricus) (UniProt O42275). Briefly: Inhibition of electric eel acetylcholinesterase using acetylcholine as substrate at 10^-5 M relative to control. Put shortly: as §2
For data set [17] the target is unchanged. Briefly: Inhibition of electric eel acetylcholinesterase using acetylcholine as substrate at 3 x 10^-4 M relative to control. The gist of the method: as §2
For data set [18], the species on record is Cavia porcellus. Briefly: Agonist activity at muscarinic acetylcholine receptor in guinea pig ileum assessed as longitudinal muscle contraction at 3 x 10^-4 M in presence of 10 uM competitive nicotinic antagonist hexamethonium chloride relative to control. Type of data set: tissue-based.
For data set [19], the species on record is Cavia porcellus. Briefly: Agonist activity at muscarinic acetylcholine receptor in guinea pig ileum assessed as longitudinal muscle contraction at 10^-5 M in presence of 10 uM competitive nicotinic antagonist hexamethonium chloride relative to control. Type of data set: tissue-based.

Chain of Acetylcholinesterase (Electrophorus electricus) (O42275 24-633 limits assumed): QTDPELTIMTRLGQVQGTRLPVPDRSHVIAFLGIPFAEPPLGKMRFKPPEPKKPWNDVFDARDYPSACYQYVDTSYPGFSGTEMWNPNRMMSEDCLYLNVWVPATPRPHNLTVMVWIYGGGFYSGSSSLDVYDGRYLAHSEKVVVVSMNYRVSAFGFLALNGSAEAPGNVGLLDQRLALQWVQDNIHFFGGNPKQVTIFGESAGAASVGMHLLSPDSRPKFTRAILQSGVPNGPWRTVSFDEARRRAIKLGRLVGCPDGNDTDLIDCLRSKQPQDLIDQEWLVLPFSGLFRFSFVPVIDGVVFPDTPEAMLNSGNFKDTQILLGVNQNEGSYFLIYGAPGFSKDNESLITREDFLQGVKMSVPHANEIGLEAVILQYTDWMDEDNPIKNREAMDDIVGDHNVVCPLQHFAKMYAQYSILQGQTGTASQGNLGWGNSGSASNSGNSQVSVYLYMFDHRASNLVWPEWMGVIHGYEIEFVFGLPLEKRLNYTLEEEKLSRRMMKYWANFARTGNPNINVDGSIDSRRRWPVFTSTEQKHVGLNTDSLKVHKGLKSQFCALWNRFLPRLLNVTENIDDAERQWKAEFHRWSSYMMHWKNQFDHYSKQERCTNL

Take `CC(=O)OC(C)C[N+](C)(C)C` (configuration not stated): the result in the data set filed under Cavia porcellus [1], in the data set listed under Cavia porcellus [2] and in the data set listed under Cavia porcellus [4] was Active. Moreover, the pD2 in the data set listed under Cavia porcellus [3] is 7.02.
As to `CC(=O)OCC[n+]1ccc(C)cc1.[Br-]`, the %max in the data set filed under Cavia porcellus [5] and in the data set listed under Cavia porcellus [10] was 0% each time. The LD50 in data set [6] worked out at 2000 µmol/kg. The inhibition in [7] came to 77.4%; in [8] it was 42.5%. The Kb in [9] was 372 µM.
With `CC(=O)OCC[n+]1ccccc1`, the result in the data set filed under Cavia porcellus [1], in the data set filed under Cavia porcellus [2] and in the data set filed under Cavia porcellus [4] was Active. Also, the %max in the data set filed under Cavia porcellus [11] was 89%; in the data set filed under Cavia porcellus [12], 0%. Besides, the inhibition in data set [13] worked out at 23.9%. In addition, the pD2 in the data set filed under Cavia porcellus [3] was 4.62.
Regarding `CC[N+](C)(C)CCOC(=O)C(O)(c1ccccc1)c1ccccc1` [LACHESINE CHLORIDE], the Kb in data set [14] is 0.00219 µM; in data set [9], 0.0024 µM. Also, the inhibition result with Cavia porcellus [15] is “Active”.
For the compound `CC(=O)OCC[n+]1ccc(C(C)(C)C)cc1.[Br-]`, the inhibition in data set [16] worked out at 32.3%; in [17] it was 66.2%. The LD50 in data set [6] is 2000 µmol/kg. Besides, the values for the Kb in data set [14] and in data set [9] were 30.2 µM and 37.2 µM, respectively. Besides, the %max in the data set listed under Cavia porcellus [18] and in the data set filed under Cavia porcellus [19] was 0% each time.
